ChEMBL document CHEMBL1177761, “Click chemistry to probe Hsp90: Synthesis and evaluation of a series of triazole-containing novobiocin analogues” (Bioorg Med Chem Lett, 2010)
“And” between values parts separate entries of the source, which are not always exact repeats. Identical values can stand only once. The source made the active and inactive calls. The rule behind the calls is not given here.

Experiments:
SK-BR-3 = assay: Antiproliferative activity against human ER deficient SKBR3 cells over expressing HER2; format: functional, cell-based
In short: (§1)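 Growth inhibition was measured in the listed cell lines. IC50 is the compound concentration that inhibits cellular growth by 50%. Values are mean ± standard error from at least two separate experiments, each run in triplicate.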

MCF7 = assay: Antiproliferative activity against human MCF7 cells expressing ER; format: functional, cell-based; in short: as §1
[1] = biological target: MCF-7 and SKBr-3 cells (Homo sapiens); assay: Antiproliferative activity against human MCF7 and SKBr3 cells
[2] = biological target: T1, Heat shock protein HSP90 (Homo sapiens) (UniProt P07900+P08238); assay: Inhibition of Hsp90 in human MCF7 cells assessed as Her2 degradation by Western blot analysis; format: cell-based
[3] = biological target: T1, Heat shock protein HSP90 (Homo sapiens); assay: Inhibition of Hsp90 in human MCF7 cells assessed as c-Raf degradation by Western blot analysis; format: cell-based

| SMILES | IC50 (SK-BR-3) | IC50 (MCF7) | IC50 [1] | inhibition [2] | inhibition [3] |
| --- | --- | --- | --- | --- | --- |
| Cc1c(O)ccc2cc(-n3cc(-c4ccc(F)cc4F)nn3)c(=O)oc12 | 34.2 µM | 33.5 µM |  |  |  |
| CO[C@@H]1[C@@H](OC(N)=O)[C@@H](O)[C@H](Oc2ccc3c(O)c(NC(=O)c4ccc(O)c(CC=C(C)C)c4)c(=O)oc3c2C)OC1(C)C [NOVOBIOCIN] | 475 µM | 481 µM |  |  |  |
| Cc1c(O)ccc2cc(-n3cc(-c4ccc(N(C)C)cc4)nn3)c(=O)oc12 | > 100 µM | > 100 µM |  |  |  |
| CC(=O)Oc1ccc2cc(-n3cc(/C=C/c4ccccc4)nn3)c(=O)oc2c1C | 65.1 µM | 28.5 µM |  |  |  |
| Cc1ccc(-c2cn(-c3cc4ccc(O)c(C)c4oc3=O)nn2)cc1 | > 100 µM | 23.2 µM |  |  |  |
| CC(=O)Oc1ccc2cc(-n3cc(-c4ccc(F)cc4F)nn3)c(=O)oc2c1C | > 100 µM | > 100 µM |  |  |  |
| COc1ccc(-c2cn(-c3cc4ccc(O)c(C)c4oc3=O)nn2)cc1 | > 100 µM | > 100 µM |  |  |  |
| COc1ccc(-c2cn(-c3cc4ccc(OC(C)=O)c(C)c4oc3=O)nn2)cc1 | > 100 µM | > 100 µM |  |  |  |
| COc1cccc(-c2cc(-c3cn(-c4cc5ccc(O[C@@H]6OC(C)(C)[C@H](OC)[C@@H](O)[C@H]6O)c(C)c5oc4=O)nn3)ccc2OC)c1 | 21.2 µM | 13.2 µM |  |  |  |
| CO[C@@H]1[C@@H](O)[C@@H](C)[C@H](Oc2ccc3cc(NC(=O)c4c[nH]c5ccccc45)c(=O)oc3c2C)OC1(C)C |  |  | 5.3 µM and 12.2 µM |  |  |
| CO[C@@H]1[C@@H](O)[C@@H](O)[C@H](Oc2ccc3cc(-n4cc(-c5c[nH]c6ccccc56)nn4)c(=O)oc3c2C)OC1(C)C | 8.17 µM | 18.3 µM |  |  |  |
| CO[C@@H]1[C@@H](O)[C@@H](O)[C@H](Oc2ccc3cc(-n4cc(-c5ccccc5)nn4)c(=O)oc3c2C)OC1(C)C | > 100 µM | 64.4 µM |  |  |  |
| CC(=O)Oc1ccc2cc(-n3cc(-c4cc5ccccc5[nH]4)nn3)c(=O)oc2c1C | 50.4 µM | 76.1 µM |  |  |  |
| CC(=O)Oc1ccc2cc(-n3cc(-c4ccccc4)nn3)c(=O)oc2c1C | 76.4 µM | 40.8 µM |  |  |  |
| COc1cccc(-c2cc(-c3cn(-c4cc5ccc(O)c(C)c5oc4=O)nn3)ccc2OC)c1 | 44.9 µM | 28 µM |  |  |  |
| Cc1c(O)ccc2cc(-n3cc(-c4ccccc4)nn3)c(=O)oc12 | 39 µM | 25.2 µM |  |  |  |
| CC(=O)Oc1ccc2cc(-n3cc(-c4ccc(N(C)C)cc4)nn3)c(=O)oc2c1C | > 100 µM | > 100 µM |  | inactive |  |
| Cc1c(O)ccc2cc(-n3cc(-c4cc5ccccc5[nH]4)nn3)c(=O)oc12 | 42.5 µM | 38.3 µM |  |  |  |
| CC(=O)Oc1ccc2cc(-n3cc(-c4c[nH]c5ccccc45)nn3)c(=O)oc2c1C | 6.52 µM | 7.45 µM |  | Dose-dependent effect | Dose-dependent effect |
| COc1cccc(-c2cc(-c3cn(-c4cc5ccc(OC(C)=O)c(C)c5oc4=O)nn3)ccc2OC)c1 | 50.8 µM | 42.4 µM |  |  |  |
| Cc1c(O)ccc2cc(-n3cc(/C=C/c4ccccc4)nn3)c(=O)oc12 | 33.9 µM | 33.7 µM |  |  |  |
| CC(=O)Oc1ccc2cc(-n3cc(-c4ccc(C)cc4)nn3)c(=O)oc2c1C | 90.8 µM | > 100 µM |  |  |  |
